The source of these data is the RNAGym collection of RNA variant scans (doi:10.1126/science.aae0568).

Sequences and labels used below:
B1: tRNA (parent)
chain: GUUCCGUUGGCGUAAUGGUAACGCGUCUCCCUCCUAAGGAGAAGACUGCGGGUUCGAGUCCCGUACGGAACG

Fewer inactive variants are shown than the library holds.

The series covers variants of B1. Put plainly: yeast fitness relative to wild type (ratio to wild type); higher = fitter; tRNA-Arg(CCU), competitive growth, 37 C, YPD. The gist of the method: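 Variants of the tRNA-Arg(CCU) gene were chemically synthesised with a 3% per-site mutation rate across 69 sites and placed at the native genomic locus in Saccharomyces cerevisiae. Six parallel replicates of the pooled strains were competed in YPD at 37°C for 24 hours, and gene amplicons from the start and end populations were read by 100-nucleotide paired-end sequencing. Darwinian fitness relative to wild type was derived from changes in genotype frequencies. Genotypes required ≥ 100 starting reads, and estimates < 0.5 were set to 0.5.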
For U8A A69C, the yeast fitness came to 0.915.
The same measure for G6A U13C: 0.937; for C11U G68A: 0.878; for C29G A43U C46U G67C: ≤ 0.5.
Take U19G C34U: the yeast fitness turned out to be 0.687.
The same measure for C34U A36U C66U A69U: 0.612.
The value for A14G G23A C49A was ≤ 0.5; that for U7G C34G A36C C62G G68C was ≤ 0.5; that for A15G A21G A42C C46A was ≤ 0.5.
The same measure for U3C A21G C34G A69C: ≤ 0.5.
Consider C22U G25A, for which the yeast fitness stood at 0.849.
With G6C C11G C27U A42G C66U, the yeast fitness came to 0.552.
C11G C34A A45G U54A: the yeast fitness is ≤ 0.5.
The value for C27U A45C G63A was 0.68; that for A21U C22U C66U A69U was ≤ 0.5.
The same measure for U3A G9C C31G C61U: 0.581.
As for U13A A15C C46U, the yeast fitness is 0.612.
The same measure for C31G C55G: 0.592; for C4U C24G C61U: 0.555.
In the case of C4G A21C A43U, the yeast fitness is ≤ 0.5.
C5G C11G A15C A45U C49U: the yeast fitness is ≤ 0.5.
On to C22U A40U U64A, for which the yeast fitness was ≤ 0.5.
As to A20G G48A C49G, the yeast fitness worked out at 0.635.
As to A20C U28A A70G, the yeast fitness was found to be 0.564.
A20U U32A C66U: the yeast fitness was determined as 0.554.
The same measure for C30G A37G A65G: ≤ 0.5; for G17C A37G C55U: ≤ 0.5; for A37U A45U A65G: ≤ 0.5.
The value for G12C C33U C46G U54A was ≤ 0.5; that for U28C G39C G44C G58A was ≤ 0.5; that for U26G C62U was 0.842.
The value for C5U C11A A21G A40U was 0.68; that for C24A C62U A70U was 0.543; that for A14G A15C U26A G48C C49U U59C was ≤ 0.5.
Consider U2A A20U U35C, for which the yeast fitness was ≤ 0.5.
In the case of A20G A40C A42U A43C G50A, the yeast fitness is ≤ 0.5.
As for G9C G50C, the yeast fitness is 0.514.
Take A37C A70C: the yeast fitness worked out at 0.968.
Consider U2A G17C C46U U59A, for which the yeast fitness was ≤ 0.5.
The value for U2A U3A G51A C61G was 0.513; that for A14U A45G U53C was ≤ 0.5; that for C11A C61U A70C was ≤ 0.5.
As for G10A U13A A14C A40C C62G, the yeast fitness is ≤ 0.5.
Consider C4U C5G C29U G63A A65G, for which the yeast fitness is 0.535.
The same measure for G6A G23C A37U A57G A65C: ≤ 0.5; for A20C G41C A42C G56A U64C: ≤ 0.5; for A14G G44C G58A A65G: 0.553.
The value for U2A G39C A70G was ≤ 0.5; that for C30U G58A was 0.919; that for G12A C49A G68A was ≤ 0.5.
The same measure for G12A C24A A36C C61U G67U: 0.615; for C5A A14C C49A: ≤ 0.5; for C60U C62G: 0.688.
Consider A37C C46U U53C, for which the yeast fitness is ≤ 0.5.
The value for G10A C29U G44C C60U was ≤ 0.5.
With C33U A43C, the yeast fitness turned out to be 0.656.
The same measure for A36U G39C: 0.669; for U8G G10A: ≤ 0.5; for C27G C31G C33U: ≤ 0.5.
The same measure for G9C A45G: 0.78; for G48C A65C: 0.989.
With G12A C55G, the yeast fitness worked out at 0.639.
The same measure for C27U U64C: 0.969.
The value for U19G A57G C66U was ≤ 0.5; that for G12A A14C U16C C31U C49G C60A was ≤ 0.5.
Consider C60U C66U, for which the yeast fitness turned out to be 0.711.
Take C24U C31A C33A C34U C46A A69C: the yeast fitness was 0.546.
The same measure for U8C G10A A40G: 0.551.
The value for U32C G56C was 0.676; that for G6A A15U G23A was 0.525; that for U28C C62A was 0.746.
With C11U C31A A42G C55A, the yeast fitness was ≤ 0.5.
Regarding U13G A45C G48A, the yeast fitness was 0.898.
The same measure for C46G A65U: 0.992; for U35A G44A: 0.715.
On to U2C U26G, for which the yeast fitness is 0.997.
The value for A20U C30G A69U was 0.59.
The value for U32C G41C was 0.931; that for C22U C49G was 0.87.
The value for C4G G17A A57U U59C was ≤ 0.5; that for G6C G63C A69G was ≤ 0.5.
For G6A A45G, the yeast fitness is 0.928.
The same measure for C5A G25A C29A C30U: 0.758.
The value for U3G C30U G48A was ≤ 0.5; that for C22A G25A G44A was 0.65; that for C4A G9C C11G A45C was 0.508.
As for G12A A20G U26C C31G C33U A42U G67C, the yeast fitness was ≤ 0.5.
Take C5A G17C C22U C60G C61U: the yeast fitness was found to be 0.947.
In the case of C5G A21C U32C G39A A57U U59C, the yeast fitness was ≤ 0.5.
The same measure for A37C A43C A65C: 0.612.
The same measure for U13A A20C A40U: ≤ 0.5; for C31U C33A A43U G48A U53A: ≤ 0.5.
The value for G17U A40U A42U C49G G51A C66A G68C was 0.536; that for U13A G38C G58C was 0.798.
Regarding C24G C61G, the yeast fitness amounted to 0.537.
The same measure for G12A G58C G63A: 0.615; for A37C A43U G52A C62A C66A: ≤ 0.5; for C29G G41A A57G: ≤ 0.5.
As to G12C G68A, the yeast fitness turned out to be 0.945.
The value for G9A C11U A36C A57G G68C was ≤ 0.5; that for U16C U28C G52C was ≤ 0.5; that for G17A C22U A37U U47A G68C was ≤ 0.5.
The value for G6C U35C was 0.866.
For the variant A40G G41A C55U, the yeast fitness was ≤ 0.5.
The value for G17A U64C was 0.878; that for C4G A21G C27U G52C G58A was ≤ 0.5; that for G9C U28A A40C U47C G52A was ≤ 0.5.
The value for C34U A36C C46G was ≤ 0.5; that for C4U U26C A42U G50C A65U was 0.552.
The value for C24U C27G U47C G56C U64C G68C was ≤ 0.5; that for U16A G67A was 0.926.
As for C4U C22G U28A A36U G51A, the yeast fitness is ≤ 0.5.
Take U19A C31U: the yeast fitness amounted to 0.954.
The same measure for G6A U47A C61U: 0.57; for G9A C11U C31U U59A: ≤ 0.5.
The value for A20G U54C was 0.719.
The same measure for A42G C60G C61G: ≤ 0.5; for C22G G39C U59G C66U: 0.504; for C5U A14C G41C: 0.613.
Take A15C C29A C60G G68A: the yeast fitness stood at 0.609.
Turning to C29U G68A A69C, the yeast fitness is ≤ 0.5.
C31U G48A C61A: the yeast fitness amounted to 0.532.
For the variant A15U A21C C24G C29U A42C G56U U59A, the yeast fitness was ≤ 0.5.
The value for A14U A43U A45G U53C was ≤ 0.5; that for U7C U28C G41A A42C G50C A70G was 0.572.
The value for U28A G39A U64G was ≤ 0.5; that for G18A U47A was 0.824; that for C11U G17A was 0.961.
In the case of C27G U32C C62U, the yeast fitness amounted to 0.62.
For the variant G10A U16A G48A A65U, the yeast fitness was ≤ 0.5.
The same measure for G38A U54C: 0.72.
G10C A14G: the yeast fitness stood at 0.569.
On to C5U A37U C61U, for which the yeast fitness is 0.623.
Consider U7C G25C A42G, for which the yeast fitness is 0.567.
As to A20C C30G C46A U47G C49A G52A G58C U64G A65G, the yeast fitness is ≤ 0.5.
For the variant U3C A21G C29G, the yeast fitness is ≤ 0.5.
The same measure for C34G C49U A57U: ≤ 0.5; for G9C C11U C24G C31U C34U C49U A69C: ≤ 0.5.
For the variant C22G C29U C31A A65G, the yeast fitness is ≤ 0.5.
For the variant C4U U7C A57U C61U, the yeast fitness is ≤ 0.5.
With C11U U54C A57G, the yeast fitness was found to be 0.553.
As for U8C G9A C22U C30A C49A C55A C62U C66U, the yeast fitness is ≤ 0.5.
Consider U2C G18C A21G C27A C30U G38A, for which the yeast fitness is ≤ 0.5.
The same measure for U7A U8C G17A C27G C29U A43C G52A: ≤ 0.5.
On to A14C C62G, for which the yeast fitness stood at 0.599.
For the variant U3C G18A C31A G56C A69C, the yeast fitness was ≤ 0.5.
The value for U3A A21C C33U U35A G51C G68C A70U was 0.564; that for C24U U47C U59C A69U was ≤ 0.5; that for U13C G23C C29G A43U G50A A65C was ≤ 0.5.
In the case of C5U U7C U26C U28C C29G C34A, the yeast fitness was determined as 0.659.
The same measure for C4A C31G G39A G51C: ≤ 0.5; for C5G C24G C30G C31U U35A A36U G44A G63C: 0.966; for U16C C33U A57G G63C: ≤ 0.5.
For U7G G9A, the yeast fitness is 0.827.
The same measure for U7A C11G A40U A42C: ≤ 0.5; for U2G A14C C30U U54G C55A: ≤ 0.5; for G58A C66U: 0.981.
As to C34U A40G U47C, the yeast fitness is ≤ 0.5.
The value for U26C A42U G56A was 0.651.
The same measure for C22A C55U: 0.918; for A15U U26A A37G U64A: ≤ 0.5.
The value for A15G G17A A21C was ≤ 0.5; that for U7A A40U A45G C46U was ≤ 0.5; that for C24U G48C was 0.955.
In the case of C4A C24G C33G G63C, the yeast fitness is ≤ 0.5.
The value for A20C U26A C61A A65U was 0.555; that for C4U G18C G50A was ≤ 0.5.
